Converted amounts (≈) assume the structure as drawn.
Legend:
Staphylococcus aureus [1] = assay: Antibacterial activity against Staphylococcus aureus ATCC 29213 assessed as reduction in bacterial growth incubated for 24 hrs by broth microdilution method; type: functional
Procedure, shortened: (§1)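 Cation-adjusted Mueller-Hinton broth microdilution per EUCAST, modified; compounds from DMSO stocks, final DMSO ≤1% v/v; scale starting from 0.49 µM. Static incubation at 35 ± 2 °C, dark, humidified, read at 24 and 48 h. MIC = lowest concentration with no visible growth by eye; duplicates, parallel readings within one dilution step; growth and medium/DMSO controls included.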

Staphylococcus aureus [2] = assay: Antibacterial activity against Staphylococcus aureus ATCC 29213 assessed as reduction in bacterial growth incubated for 48 hrs by broth microdilution method; type: functional; procedure, shortened: as §1
Staphylococcus aureus [3] = assay: Antibacterial activity against methicillin-resistant Staphylococcus aureus ATCC 43300 assessed as reduction in bacterial growth incubated for 24 hrs by broth microdilution method; type: functional
Procedure, shortened: (§2)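 EUCAST-based broth microdilution in cation-adjusted Mueller-Hinton broth. DMSO stocks, final DMSO ≤1% v/v, concentration scale starting from 0.49 µM. Static incubation at 35 ± 2 °C, dark and humidified. Run in duplicate, accepted only if parallel MICs differ by at most one dilution step. MIC is the lowest concentration with no visible growth by naked eye.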

Staphylococcus aureus [4] = assay: Antibacterial activity against methicillin-resistant Staphylococcus aureus ATCC 43300 assessed as reduction in bacterial growth incubated for 48 hrs by broth microdilution method; type: functional; procedure, shortened: as §2
[5] = system: Staphylococcus epidermidis; assay: Antibacterial activity against Staphylococcus epidermidis ATCC 12228 assessed as reduction in bacterial growth incubated for 24 hrs by broth microdilution method; type: functional; procedure, shortened: as §1
[6] = system: Staphylococcus epidermidis; assay: Antibacterial activity against Staphylococcus epidermidis ATCC 12228 assessed as reduction in bacterial growth incubated for 48 hrs by broth microdilution method; type: functional; procedure, shortened: as §1
Enterococcus faecalis [7] = assay: Antibacterial activity against Enterococcus faecalis ATCC 29212 assessed as reduction in bacterial growth incubated for 24 hrs by broth microdilution method; type: functional; procedure, shortened: as §1
Enterococcus faecalis [8] = assay: Antibacterial activity against Enterococcus faecalis ATCC 29212 assessed as reduction in bacterial growth incubated for 48 hrs by broth microdilution method; type: functional; procedure, shortened: as §1
Escherichia coli [9] = assay: Antibacterial activity against Escherichia coli ATCC 25922 assessed as reduction in bacterial growth incubated for 24 hrs by broth microdilution method; type: functional; procedure, shortened: as §1
Escherichia coli [10] = assay: Antibacterial activity against Escherichia coli ATCC 25922 assessed as reduction in bacterial growth incubated for 48 hrs by broth microdilution method; type: functional; procedure, shortened: as §1
HepG2 = assay: Cytotoxicity against human HepG2 cells assessed as reduction in cell viability incubated for 24 hrs by cell-titer 96 aqueous one solution cell proliferation assay; type: functional, cell-based; settings: HepG2, 24 h
HK-2 = assay: Cytotoxicity against human HK-2 cells assessed as reduction in cell viability incubated for 24 hrs by cell-titer 96 aqueous one solution cell proliferation assay; type: cell-based; settings: HK-2, 24 h

| Compound | MIC (Staphylococcus aureus [1]) [µM] | MIC (Staphylococcus aureus [2]) [µM] | MIC (Staphylococcus aureus [3]) [µM] | MIC (Staphylococcus aureus [4]) [µM] | MIC [5] [µM] | MIC [6] [µM] | MIC (Enterococcus faecalis [7]) [µM] | MIC (Enterococcus faecalis [8]) [µM] | MIC (Escherichia coli [9]) [µM] | MIC (Escherichia coli [10]) [µM] | IC50 (HepG2) [µM] | IC50 (HK-2) [µM] |
| --- | --- | --- | --- | --- | --- | --- | --- | --- | --- | --- | --- | --- |
| O=C(N/N=C/c1cc(I)c(O)c(I)c1)c1ccc(O)cc1 | 500 (≈ 254 µg/mL) | 500 (≈ 254 µg/mL) | > 500 | > 500 | > 500 | > 500 | > 500 | > 500 | > 500 | > 500 | 110 |  |
| CC(C)(C)c1ccc(C(=O)N/N=C/c2cc(I)cc(I)c2O)cc1 | > 500 | > 500 | > 500 | > 500 | > 500 | > 500 | > 500 | > 500 | > 500 | > 500 | 41.6 |  |
| O=C(NNCc1cc(I)cc(I)c1O)c1ccc(Cl)cc1 | 31.2 (≈ 16.5 µg/mL) | 62.5 (≈ 33 µg/mL) | 31.2 (≈ 16.5 µg/mL) | 62.5 (≈ 33 µg/mL) | 15.6 (≈ 8.26 µg/mL) | 15.6 (≈ 8.26 µg/mL) | 15.6 (≈ 8.26 µg/mL) | 15.6 (≈ 8.26 µg/mL) | > 500 | > 500 | 52.2 |  |
| O=C(NNC(=O)c1cc(I)cc(I)c1O)c1ccccc1 |  |  |  |  |  |  |  |  |  |  | 98 |  |
| O=C(NNC(=O)c1cc(I)cc(I)c1O)c1ccc(Cl)cc1 | 62.5 (≈ 33.9 µg/mL) | 62.5 (≈ 33.9 µg/mL) | 62.5 (≈ 33.9 µg/mL) | 62.5 (≈ 33.9 µg/mL) | 31.2 (≈ 17 µg/mL) | 62.5 (≈ 33.9 µg/mL) | 125 (≈ 67.8 µg/mL) | 125 (≈ 67.8 µg/mL) | > 500 | > 500 | 48.6 |  |
| CC(C)(C)c1ccc(C(=O)NNC(=O)c2cc(I)cc(I)c2O)cc1 | > 500 | > 500 | > 500 | > 500 | > 500 | > 500 | > 500 | > 500 | > 500 | > 500 | 87.3 |  |
| CCN1CCN(C(=O)N[C@@H](C(=O)N[C@@H]2C(=O)N3[C@@H]2SC(C)(C)[C@@H]3C(=O)O)c2ccccc2)C(=O)C1=O [PIPERACILLIN SODIUM] | 1.85 |  | 14.8 |  | > 59.3 |  | 7.41 |  | 3.71 |  |  |  |
| O=C(N/N=C/c1cc(I)c(O)c(I)c1)c1ccc(I)cc1 | > 250 | > 250 | > 250 | > 250 | > 250 | > 250 | > 250 | > 250 | > 250 | > 250 | > 50 |  |
| Cc1ccc(C(=O)NNC(=O)c2cc(I)cc(I)c2O)cc1 | 125 (≈ 65.3 µg/mL) | > 125 | > 125 | > 125 | 125 (≈ 65.3 µg/mL) | > 125 | > 125 | > 125 | > 125 | > 125 | 86.4 |  |
| O=C(N/N=C/c1cc(I)cc(I)c1O)c1ccc(I)cc1 | > 125 | > 125 | > 125 | > 125 | > 125 | > 125 | > 125 | > 125 | > 125 | > 125 | 31.8 |  |
| O=C(NNC(=O)c1cc(I)cc(I)c1O)c1ccc(F)cc1 | 500 (≈ 263 µg/mL) | 500 (≈ 263 µg/mL) | 500 (≈ 263 µg/mL) | 500 (≈ 263 µg/mL) | 500 (≈ 263 µg/mL) | 500 (≈ 263 µg/mL) | 500 (≈ 263 µg/mL) | 500 (≈ 263 µg/mL) | > 500 | > 500 | 87 |  |
| Cc1ccc(C(=O)N/N=C/c2cc(I)cc(I)c2O)cc1 | > 500 | > 500 | > 500 | > 500 | > 500 | > 500 | > 500 | > 500 | > 500 | > 500 | > 25 |  |
| O=C(NNC(=O)c1cc(I)cc(I)c1O)c1ccc(C(F)(F)F)cc1 |  |  |  |  |  |  |  |  |  |  | 167 |  |
| CC(C)(C)c1ccc(C(=O)N/N=C/c2cc(I)c(O)c(I)c2)cc1 | 125 (≈ 68.5 µg/mL) | 125 (≈ 68.5 µg/mL) | 125 (≈ 68.5 µg/mL) | 250 (≈ 137 µg/mL) | 125 (≈ 68.5 µg/mL) | 250 (≈ 137 µg/mL) | 250 (≈ 137 µg/mL) | 500 (≈ 274 µg/mL) | > 500 | > 500 | 45.9 | > 250 |
| O=C(N/N=C/c1cc(I)c(O)c(I)c1)c1ccc([N+](=O)[O-])cc1 | 250 (≈ 134 µg/mL) | 250 (≈ 134 µg/mL) | 500 (≈ 269 µg/mL) | > 500 | > 500 | > 500 | > 500 | > 500 | > 500 | > 500 | 92.1 |  |
| O=C(NNC(=O)c1cc(I)cc(I)c1O)c1ccc([N+](=O)[O-])cc1 |  |  |  |  |  |  |  |  |  |  | 159 |  |
| COc1ccc(C(=O)N/N=C/c2cc(I)c(O)c(I)c2)cc1 | 500 (≈ 261 µg/mL) | 500 (≈ 261 µg/mL) | > 500 | > 500 | > 500 | > 500 | > 500 | > 500 | > 500 | > 500 | > 100 |  |
| O=C(N/N=C/c1cc(I)cc(I)c1O)c1ccccc1 | 62.5 (≈ 30.8 µg/mL) | 125 (≈ 61.5 µg/mL) | 62.5 (≈ 30.8 µg/mL) | 125 (≈ 61.5 µg/mL) | 62.5 (≈ 30.8 µg/mL) | 125 (≈ 61.5 µg/mL) | 250 (≈ 123 µg/mL) | 500 (≈ 246 µg/mL) | > 500 | > 500 | > 50 |  |
| O=C(N/N=C/c1cc(I)c(O)c(I)c1)c1ccc(Cl)cc1 | > 500 | > 500 | > 500 | > 500 | > 500 | > 500 | > 500 | > 500 | > 500 | > 500 | > 100 |  |
| O=C(N/N=C/c1cc(I)cc(I)c1O)c1ccc(Br)cc1 | 62.5 (≈ 35.7 µg/mL) | 62.5 (≈ 35.7 µg/mL) | 62.5 (≈ 35.7 µg/mL) | 125 (≈ 71.4 µg/mL) | 62.5 (≈ 35.7 µg/mL) | 125 (≈ 71.4 µg/mL) | 250 (≈ 143 µg/mL) | 250 (≈ 143 µg/mL) | > 250 | > 250 | 22.3 |  |
| O=C(NNC(=O)c1cc(I)cc(I)c1O)c1ccc(Br)cc1 |  |  |  |  |  |  |  |  |  |  | 62.8 |  |
| Cc1ccc(C(=O)N/N=C/c2cc(I)c(O)c(I)c2)cc1 | 250 (≈ 127 µg/mL) | 500 (≈ 253 µg/mL) | > 500 | > 500 | > 500 | > 500 | > 500 | > 500 | > 500 | > 500 | > 100 |  |
| O=C(N/N=C/c1cc(I)c(O)c(I)c1)c1ccc(Br)cc1 | > 500 | > 500 | > 500 | > 500 | > 500 | > 500 | > 500 | > 500 | > 500 | > 500 | > 50 |  |
| COc1ccc(C(=O)NNC(=O)c2cc(I)cc(I)c2O)cc1 | 500 (≈ 269 µg/mL) | > 500 | 500 (≈ 269 µg/mL) | > 500 | 500 (≈ 269 µg/mL) | > 500 | 500 (≈ 269 µg/mL) | > 500 | > 500 | > 500 | 132 |  |
| COc1ccc(C(=O)N/N=C/c2cc(I)cc(I)c2O)cc1 | > 500 | > 500 | > 500 | > 500 | > 500 | > 500 | > 500 | > 500 | > 500 | > 500 | 45.1 |  |
| O=C(N/N=C/c1cc(I)cc(I)c1O)c1ccc(Cl)cc1 | 31.2 (≈ 16.5 µg/mL) | 31.2 (≈ 16.5 µg/mL) | 31.2 (≈ 16.5 µg/mL) | 62.5 (≈ 32.9 µg/mL) | 31.2 (≈ 16.5 µg/mL) | 62.5 (≈ 32.9 µg/mL) | 62.5 (≈ 32.9 µg/mL) | 62.5 (≈ 32.9 µg/mL) | > 500 | > 500 | 14.8 |  |
| O=C(N/N=C/c1cc(I)c(O)c(I)c1)c1ccccc1 | 250 (≈ 123 µg/mL) | 250 (≈ 123 µg/mL) | 500 (≈ 246 µg/mL) | > 500 | > 500 | > 500 | > 500 | > 500 | > 500 | > 500 | 191 |  |
| O=C(N/N=C/c1cc(I)c(O)c(I)c1)c1ccc(F)cc1 | 125 (≈ 63.8 µg/mL) | 500 (≈ 255 µg/mL) | 500 (≈ 255 µg/mL) | > 500 | > 500 | > 500 | > 500 | > 500 | > 500 | > 500 | 117 |  |
| O=C(N/N=C/c1cc(I)c(O)c(I)c1)c1ccc(C(F)(F)F)cc1 | 125 (≈ 70 µg/mL) | 500 (≈ 280 µg/mL) | 500 (≈ 280 µg/mL) | 500 (≈ 280 µg/mL) | 500 (≈ 280 µg/mL) | 500 (≈ 280 µg/mL) | 500 (≈ 280 µg/mL) | 500 (≈ 280 µg/mL) | > 500 | > 500 | 57.4 |  |

— ChEMBL document CHEMBL4811275, “Iodinated 1,2-diacylhydrazines, benzohydrazide-hydrazones and their analogues as dual antimicrobial and cytotoxic agents” (Bioorg Med Chem, 2021)
